Laboratory results taken from ChEMBL document CHEMBL4834405, “Structure-Based Design of High-Affinity Macrocyclic FKBP51 Inhibitors” (J Med Chem, 2021).

How the values were obtained:
[1] = (§1) Selectivity ratio of Kd for displacement of fluorescent tracer 5-(3-(4-((1S,5S,6S)-10-(3,5-dichlorophenylsulfonyl)-2-oxo-3-(pyridin-3-ylmethyl)-3,10-diazabicyclo[4.3.1]decan-5-yl)-1H-1,2,3-triazol-1-yl)propylcarbamoyl)-2-(6-(dimethylamino)-3-(dimethyliminio)-3H-xanthen-9-yl)benzoate from recombinant full length C-terminal FLAG-tagged FKBP52 (unknown origin) to Kd for displacement of fluorescent tracer 5-(3-(4-((1S,5S,6S)-10-(3,5-dichlorophenylsulfonyl)-2-oxo-3-(pyridin-3-ylmethyl)-3,10-diazabicyclo[4.3.1]decan-5-yl)-1H-1,2,3-triazol-1-yl)propylcarbamoyl)-2-(6-(dimethylamino)-3-(dimethyliminio)-3H-xanthen-9-yl)benzoate from recombinant full length C-terminal FLAG-tagged FKBP51 (unknown origin)
[2] = target: T1, Peptidyl-prolyl cis-trans isomerase FKBP5 (Homo sapiens, UniProt Q13451); assay: (§2) Displacement of fluorescent tracer 5-(3-(4-((1S,5S,6S)-10-(3,5-dichlorophenylsulfonyl)-2-oxo-3-(pyridin-3-ylmethyl)-3,10-diazabicyclo[4.3.1]decan-5-yl)-1H-1,2,3-triazol-1-yl)propylcarbamoyl)-2-(6-(dimethylamino)-3-(dimethyliminio)-3H-xanthen-9-yl)benzoate from recombinant full length C-terminal FLAG-tagged FKBP51 (unknown origin) expressed in Escherichia coli BL21 (DE3) cells incubated for 30 mins by fluorescence polarisation competition binding assay
T1 sequence (Q13451 whole entry): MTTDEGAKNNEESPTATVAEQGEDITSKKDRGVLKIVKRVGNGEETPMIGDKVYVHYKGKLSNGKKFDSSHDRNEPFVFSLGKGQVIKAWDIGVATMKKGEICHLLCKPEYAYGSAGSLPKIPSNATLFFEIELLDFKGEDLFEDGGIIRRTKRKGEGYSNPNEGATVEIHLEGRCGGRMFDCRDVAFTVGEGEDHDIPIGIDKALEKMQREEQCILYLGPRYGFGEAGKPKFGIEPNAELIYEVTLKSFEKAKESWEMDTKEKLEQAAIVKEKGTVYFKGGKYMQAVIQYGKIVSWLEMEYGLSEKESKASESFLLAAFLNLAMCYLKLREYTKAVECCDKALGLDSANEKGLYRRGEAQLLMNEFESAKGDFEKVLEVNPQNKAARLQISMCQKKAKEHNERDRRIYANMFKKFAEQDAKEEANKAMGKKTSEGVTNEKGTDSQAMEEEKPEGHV

[3] = target: Peptidyl-prolyl cis-trans isomerase FKBP1B (Homo sapiens, UniProt P68106); assay: as §2, with “FKBP12.6” for “FKBP51”, “competition” for “competition binding”
Sequence of Peptidyl-prolyl cis-trans isomerase FKBP1B (P68106 whole entry): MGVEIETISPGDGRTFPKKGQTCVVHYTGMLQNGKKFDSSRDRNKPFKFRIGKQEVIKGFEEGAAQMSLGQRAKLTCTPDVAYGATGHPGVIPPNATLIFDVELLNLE
In short: (§3)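 Competitive FP in 150 mM NaCl, 20 mM HEPES pH 8.0, 0.002% Triton X-100. Ligand 1:1 serially diluted in DMSO and premixed with fluorescent tracer, tracer working solution 11.9 nM (FKBP12.6, 51FK1, 52FK1) or 5.95 nM (FKBP12) before final 10-fold dilution into protein. 30 min at room temperature, read at ex/em 535/590 nm. Weighted SD from at least two independent runs.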

[4] = target: Peptidyl-prolyl cis-trans isomerase FKBP1A (Homo sapiens, UniProt P62942); assay: as §2, with “FKBP12” for “FKBP51”, “([…])” for “(DE3)”; in short: as §3
Sequence of Peptidyl-prolyl cis-trans isomerase FKBP1A (P62942 whole entry): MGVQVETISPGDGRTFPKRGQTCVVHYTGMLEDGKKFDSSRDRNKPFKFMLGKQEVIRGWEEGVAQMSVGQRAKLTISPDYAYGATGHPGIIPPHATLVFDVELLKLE

[5] = as §1, with “FJBP12” for “FKBP52 (unknown origin)”
[6] = as §1, with “FKBP12.6” for “FKBP52”
[7] = target: T2, Peptidyl-prolyl cis-trans isomerase FKBP4 (Homo sapiens, UniProt Q02790); assay: as §2, with “FKBP52” for “FKBP51”; in short: as §3
T2 sequence (Q02790 whole entry): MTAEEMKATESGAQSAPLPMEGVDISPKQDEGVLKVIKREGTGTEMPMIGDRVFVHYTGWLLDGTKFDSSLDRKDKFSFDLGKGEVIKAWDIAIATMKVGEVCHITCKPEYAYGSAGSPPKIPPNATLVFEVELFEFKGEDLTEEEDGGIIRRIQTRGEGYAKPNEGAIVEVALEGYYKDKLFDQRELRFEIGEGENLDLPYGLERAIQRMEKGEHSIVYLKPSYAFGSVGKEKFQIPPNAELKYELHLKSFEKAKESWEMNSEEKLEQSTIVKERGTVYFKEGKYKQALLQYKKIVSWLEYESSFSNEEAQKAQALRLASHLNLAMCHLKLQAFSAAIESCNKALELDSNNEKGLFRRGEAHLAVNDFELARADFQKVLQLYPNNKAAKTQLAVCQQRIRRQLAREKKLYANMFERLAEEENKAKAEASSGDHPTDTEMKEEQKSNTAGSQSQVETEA

Compound | Selectivity ratio [1] | Kd [2] [nM] | Kd [3] [nM] | Kd [4] [nM] | Selectivity ratio [5] | Selectivity ratio [6] | Kd [7] [nM]
COc1ccc(CC[C@H]2OC(=O)[C@@H]3CCCCN3C(=O)[C@@H](C3CCCCC3)c3cc(OC)c(OC)c(c3)OC/C=C/COc3cccc2c3)cc1OC | 49.9 | 108 | 216 | 212 | 1.9 | 2 | 5390
COc1ccc(CC[C@H]2OC(=O)[C@@H]3CCCCN3C(=O)[C@@H](C3CCCCC3)c3cc(OC)c(OC)c(c3)OC[C@H](O)[C@@H](O)COc3cccc2c3)cc1OC | 227 | 17 | 19 | 44 | 2.6 | 1.1 | 3850
COc1ccc(CC[C@H]2OC(=O)[C@@H]3CCCCN3C(=O)[C@@H](C3CCCCC3)c3cc(OC)c(c(OC)c3)OCCC(=O)COc3cccc2c3)cc1OC | 425 | 11 | 38 | 86 | 7.8 | 3.4 | 4670
COc1ccc(CC[C@H]2OC(=O)[C@@H]3CCCCN3C(=O)[C@@H](C3CCCCC3)c3cc(OC)c(OC)c(c3)OCCC(=O)COc3cccc2c3)cc1OC | 294 | 12 | 32 | 59 | 4.9 | 2.7 | 3530
COc1ccc(CC[C@H]2OC(=O)[C@@H]3CCCCN3C(=O)[C@@H](C3CCCCC3)c3cc(OC)c(c(OC)c3)OCCOc3cccc2c3)cc1OC | > 147 | 68 | 227 | 532 | 7.8 | 3.3 | > 10000
COc1ccc(CC[C@H]2OC(=O)[C@@H]3CCCCN3C(=O)[C@@H](C3CCCCC3)c3cc(OC)c(c(OC)c3)OCC(O)C(O)COc3cccc2c3)cc1OC (mixture of isomers) | 66.2 | 12 | 85 | 79 | 6.5 | 7 | 795
COc1ccc(CC[C@H]2OC(=O)[C@@H]3CCCCN3C(=O)[C@@H](C3CCCCC3)c3cc(OC)c(c(OC)c3)OCC/C=C/COc3cccc2c3)cc1OC | > 67 | 149 | 1080 | 1010 | 6.8 | 7.2 | > 10000
COc1ccc(CC[C@H]2OC(=O)[C@@H]3CCCCN3C(=O)[C@@H](C3CCCCC3)c3cc(OC)c(OC)c(c3)OCCC(=O)CCOc3cccc2c3)cc1OC | 175 | 8 | 20 | 38 | 4.8 | 2.5 | 1400
COc1ccc(CC[C@H]2OC(=O)[C@@H]3CCCCN3C(=O)[C@@H](C3CCCCC3)c3cc(OC)c(c(OC)c3)OC/C=C\COc3cccc2c3)cc1OC | > 149 | 67 | 658 | 815 | 12.2 | 9.8 | > 10000
COc1ccc(CC[C@H]2OC(=O)[C@@H]3CCCCN3C(=O)[C@@H](C3CCCCC3)c3cc(OC)c(c(OC)c3)OCCCCOc3cccc2c3)cc1OC | > 112 | 89 | 383 | 584 | 6.6 | 4.3 | > 10000
COc1ccc(CC[C@H]2OC(=O)[C@@H]3CCCCN3C(=O)[C@@H](C3CCCCC3)c3cc(OC)c(OC)c(c3)OCCOc3cccc2c3)cc1OC | > 165 | 55 | 82 | 247 | 4.5 | 1.5 | 9090
COc1ccc(CC[C@H]2OC(=O)[C@@H]3CCCCN3C(=O)[C@@H](C3CCCCC3)c3cc(OC)c(OC)c(c3)OCCOCCCCOc3cccc2c3)cc1OC | > 164 | 61 | 115 | 135 | 2.2 | 1.9 | > 10000
COc1ccc(CC[C@H]2OC(=O)[C@@H]3CCCCN3C(=O)[C@@H](C3CCCCC3)c3cc(OC)c(OC)c(c3)OCCCOCCCCOc3cccc2c3)cc1OC | > 97 | 103 | 227 | 354 | 3.4 | 2.2 | > 10000
COc1ccc(CC[C@H]2OC(=O)[C@@H]3CCCCN3C(=O)[C@@H](C3CCCCC3)c3cc(OC)c(OC)c(c3)OCCOCC(=O)CCOc3cccc2c3)cc1OC | 138 | 28 | 53 | 62 | 2.2 | 1.9 | 3880
COc1ccc(CC[C@H]2OC(=O)[C@@H]3CCCCN3C(=O)[C@@H](C3CCCCC3)c3cc(OC)c(c(OC)c3)OCCCOCCCCOc3cccc2c3)cc1OC | > 133 | 75 | 277 | 484 | 6.4 | 3.7 | > 10000
COc1ccc(CC[C@H]2OC(=O)[C@@H]3CCCCN3C(=O)[C@@H](C3CCCCC3)c3cc(OC)c(OC)c(c3)OCCCC(=O)COc3cccc2c3)cc1OC | 146 | 28 | 43 | 66 | 2.4 | 1.5 | 4100
COc1ccc(CC[C@H]2OC(=O)[C@@H]3CCCCN3C(=O)[C@@H](C3CCCCC3)c3cc(OC)c(OC)c(c3)OCC/C=C\COc3cccc2c3)cc1OC | > 141 | 71 | 116 | 139 | 2 | 1.6 | > 10000
COc1ccc(CC[C@H]2OC(=O)[C@@H]3CCCCN3C(=O)[C@@H](C3CCCCC3)c3cc(OC)c(c(OC)c3)OCCCOc3cccc2c3)cc1OC | > 142 | 70 | 446 | 744 | 10.6 | 6.3 | > 10000
COc1ccc(CC[C@H]2OC(=O)[C@@H]3CCCCN3C(=O)[C@@H](C3CCCCC3)c3cc(OC)c(c(OC)c3)OC/C=C/COc3cccc2c3)cc1OC | > 112 | 89 | 606 | 768 | 8.6 | 6.8 | > 10000
COc1ccc(CC[C@H]2OC(=O)[C@@H]3CCCCN3C(=O)[C@@H](C3CCCCC3)c3cc(OC)c(OC)c(c3)OCCCCCOc3cccc2c3)cc1OC | > 217 | 46 | 100 | 126 | 2.7 | 2.2 | > 10000
